High-throughput results from PubChem BioAssay.
This excerpt belongs to a sample that is enriched for hits.
L major viab: reduces viability of Leishmania major promastigotes; resazurin fluorescence viability; inhibition, % at 10 µM; actives 9% (n = 200,000); in the data active = inhibition above about 50%;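 also: promastigotes grown with compound for 44 hours at 28 °C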
Redox H2O2 prof: compounds producing H2O2 with reducing agent – biochemical, NIH compound library profiling, artefact control for MLSCN library redox annotation, primary screen; actives 0.03% (n = 200,000); DTT-dependent redox cycling H2O2, phenol red/HRP absorbance; 100% = 100 µM peroxide control, 0% = buffer; activation, % at 10 µM;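 active = activation of at least 50% relative to the plate's high and low controls in the primary single-dose screen; inactive = activation below 50%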;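 also: compound incubated with DTT at 0.8 mM final as the reducing agent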
MPTP block: permeability transition pore inhibition; isolated mouse mitochondria, Ca2+ swelling absorbance, 30 min; inhibition, % at 10 µM; actives 1.4% (n = 360,000);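 active = inhibition of 50% or more, scaled per plate between neutral and stimulator controls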
T cruzi repl: T. cruzi replication inhibition | inhibition, % (test concentration not listed) | T. cruzi beta-gal in NIH3T3, luminescence, 90 h | actives 1.4% (n = 300,000);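 active = mean inhibition across valid replicates above about 55%, limit read from the data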;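 also: signal also drops with host cell toxicity which is not excluded here; higher percent means less beta-gal luminescence so fewer parasites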
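System: Mouse NIH/3T3 fibroblasts infected with β-gal-expressing T. cruzi Tulahuen C4 | Quantity: NIH/3T3 cells, 5,000 per well | Reagent: 5000 reporter trypomastigotes per well | Dosing: Compound pinned at 50 nL/well, DMSO | Schedule: 3 h host attachment, then at least 90 h co-culture | Detection: GalScreen luminescence, 60 min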
Lipid droplet: hepatic lipid droplet formation modulation. AML12 mouse hepatocytes, oleate lipid droplets, BODIPY imaging. inhibition, % at 6.5 µM. actives 0.4% (n = 240,000);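 active = lipid droplet intensity inhibited by at least 50%, with more than 500 cells counted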
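System: AML12 hepatocytes (mouse). Probe or stimulus: oleic acid at 100 µM to induce lipid droplet formation. Times: overnight treatment with compound plus oleate. Detection: Image-based BODIPY and DAPI two-channel analysis. Evaluation: percent inhibition of filter-corrected integrated lipid droplet intensity per well.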
Each line names hits and unclear results; the compound was inactive in the other large screens; ! = not active in a repeat.

O=C(N/N=C/c1ccc([N+](=O)[O-])s1)c1ccccc1Br	L major viab 100 (no result: Lipid droplet)
Cc1cc(C)cc(NC(=O)c2oc3ccccc3c2COc2ccccc2)c1	L major viab 89
Cc1ccc(/C=C2\CC(C)CC3=C2NC(=S)NC3c2ccc(C)cc2)cc1 (configuration not stated)	none (no result: L major viab, Redox H2O2 prof)
CC(C)OC(=O)c1ccc(NC(=O)Cn2c(-c3nonc3N)nc3ccccc32)cc1	L major viab 51
COc1ccc(CN2CCC(Oc3ccc(C(=O)N4CCCC4)cc3)CC2)c(F)c1	none (no result: L major viab, Redox H2O2 prof)
C[C@H](C(=O)CC(=O)OC(C)(C)C)[C@H](O)c1ccccc1	none (no result: L major viab, Redox H2O2 prof)
COCCNCCCOc1ccc(C)cc1Br	none
Cc1ccc(OCCn2c(CCCO)nc3ccccc32)cc1	L major viab 54.2
CC(=O)Nc1ccc(-c2nnc(SCc3c(C)cc(C)cc3C)n2C)cc1	L major viab 76.1
O=S(=O)(Nc1nc2ccccc2nc1NCc1ccco1)c1ccc(Cl)cc1	none
CC1CCN(S(=O)(=O)c2ccc(NC(=O)CN3CCN(C)CC3)cc2)CC1	T cruzi repl 59
O=C(NCCc1ccccc1F)C1CCCN1S(=O)(=O)c1ccc2ccccc2c1 (configuration not stated)	L major viab 57, T cruzi repl 75
Cc1ccccc1C(=O)N/N=C/c1ccc([N+](=O)[O-])s1	L major viab 100
CCOC(=O)c1c(NC(=S)Nc2ccccc2)sc2c1CCCCC2	none (no result: Lipid droplet)
COc1cc(CN2CCCC(CO)(Cc3ccccc3C)C2)cc2c1OCO2 (configuration not stated)	L major viab 69
CC(C)c1ccc(CNCc2ccccc2)cc1	L major viab 80 (no result: Lipid droplet)
CN(CCO)CCC(=O)NC1(C)CS(=O)(=O)CC1S(=O)(=O)O (configuration not stated)	none (no result: L major viab, Redox H2O2 prof)
Cc1ccc(NC(=O)c2cc(-c3cc(C)c(C)cc3O)n[nH]2)cc1C	none (no result: L major viab, Redox H2O2 prof)
O=C(/C=C/c1ccncc1)c1ccc2c(c1)OCCO2	L major viab 100
CCOc1ccc(NC(=S)N(CCc2c(C)[nH]c3ccccc23)Cc2cccnc2)cc1	L major viab 100
CCC(Sc1ncccn1)C(=O)Nc1cc(C)on1 (configuration not stated)	none
CC(c1ccccn1)N(Cc1ccco1)C(=S)Nc1cccc(F)c1 (configuration not stated)	none
CC(C)(C)NC(=O)COc1ccc(CNCCc2ccccc2)cc1	L major viab 87
COc1ccc(-c2csc(NC(=O)c3cccc(S(=O)(=O)N4CCN(C)CC4)c3)n2)cc1	L major viab 63 (no result: Lipid droplet)
COc1ccc(N2CCN(C(=O)CN(c3ccccc3)S(=O)(=O)c3ccc(OC)cc3)CC2)cc1	none
Cc1ccc(S(=O)(=O)Nc2ccc3c(c2)C(=O)c2ccccc2-3)cc1	none (no result: L major viab, Redox H2O2 prof, T cruzi repl, Lipid droplet)
COc1ccc(C(=O)N/C(=C\c2ccco2)C(=O)OCc2ccco2)cc1	none (no result: L major viab, Redox H2O2 prof)
O=C(NCCN1C(=O)S/C(=C\c2cccc(Cl)c2Cl)C1=O)C1=COCCO1	none (no result: L major viab, Redox H2O2 prof)
O=C(N/N=C/c1ccoc1)c1ccccc1Br	none (no result: L major viab, Redox H2O2 prof)
CCC(=O)NC(=S)Nc1ccc(NC(=O)c2cccc([N+](=O)[O-])c2C)cc1	L major viab 58.5
COc1ccccc1N=Nc1ccc(O)c2ncccc12	none (no result: L major viab, Redox H2O2 prof)
O=C(COC(=O)COc1ccc(Br)cc1)NNC(=O)c1ccccc1	none (no result: L major viab, Redox H2O2 prof, T cruzi repl, Lipid droplet)
Cc1cc(C)cc(NC(=S)NC2CC3CCC(C2)N3Cc2ccco2)c1 (configuration not stated)	L major viab 90.1 (no result: Lipid droplet)
CCOC(=O)C1CCCN(C(=O)CN2C(=O)/C(=C/c3ccc(OC)cc3)Oc3ccccc32)C1 (configuration not stated)	L major viab 74
CCOC(=O)C1(Cc2ccccc2)CCN(Cc2cccc3c2OCO3)CC1	L major viab 66
CCOc1ccc(N(CC(=O)NCCC2=CCCCC2)S(=O)(=O)c2ccccc2)cc1	T cruzi repl 62
CN(C)c1ccc(/C=C/C(=O)c2ccc3c(c2)OCCO3)cc1[N+](=O)[O-]	L major viab 92
CCOc1ccc(NC(=O)[C@@H](NC(=O)c2ccccc2Br)C(C)C)cc1	L major viab 98.4
CS(=O)(=O)NCC(c1cccnc1)N1CCN(c2ccccc2F)CC1 (configuration not stated)	none (no result: L major viab, Redox H2O2 prof)
C1CCN(c2nc(N3CCCCC3)nc(N3CCNCC3)n2)CC1	L major viab 67.6 (no result: Lipid droplet)
Cc1nc([N+](=O)[O-])c(Br)n1CC(=O)c1ccc(Cl)cc1	L major viab 99
CCCCNC(=O)C1(C)CCN1C(=O)c1csnn1 (configuration not stated)	none (no result: L major viab, Redox H2O2 prof, T cruzi repl, Lipid droplet)
COc1cc(NC(=O)c2cccs2)c(C(=O)OCC(=O)c2cc(C)n(-c3ccccc3)c2C)cc1OC	none
CC(C)C(=O)N1CCC1(C)C(=O)Nc1ccccc1OC(F)F (configuration not stated)	none (no result: L major viab, Redox H2O2 prof, T cruzi repl, Lipid droplet)
O=C(NCc1ccccc1)c1cc[n+](CC(=O)c2cccs2)cc1	none (no result: L major viab, Redox H2O2 prof)
O=C(Nc1cccnc1)c1ccc(Oc2ccccc2)cc1	L major viab 90
N#CCC(=O)N/N=C/c1cc(-c2ccccc2)n(-c2ccc(Cl)cc2)c1-c1ccccc1	T cruzi repl 60 (no result: MPTP block)
Cc1ccc(Cl)cc1NC(=S)N(CCCN1CCN(C)CC1)Cc1cccs1	L major viab 54
CCCNC(=O)C1(C)CCCN(C(=O)c2ccccc2F)C1 (configuration not stated)	none (no result: L major viab, Redox H2O2 prof, T cruzi repl, Lipid droplet)
CC1(C)CC(=O)C2=C(C1)Nc1cc3c(cc1C2c1ccc(F)cc1)OCO3 (configuration not stated)	L major viab 100 (no result: Lipid droplet)
CC(C)CNC(=S)NC(=O)c1csc([N+](=O)[O-])c1	none (no result: L major viab, Redox H2O2 prof)
O=S(=O)(NC1CCCC1)c1ccc(F)cc1F	none (no result: L major viab, Redox H2O2 prof, T cruzi repl, Lipid droplet)
O=C1ON(Cc2ccccc2)C(c2ccccc2)N1c1ccccc1 (configuration not stated)	none (no result: L major viab, Redox H2O2 prof, T cruzi repl, Lipid droplet)
C/C(=N\NC(=O)CNC(=O)c1cccc(F)c1)c1ccc2ccccc2c1	none (no result: L major viab, Redox H2O2 prof)
CCOC(=O)N/N=C\c1ccc(OC/C=C/c2ccccc2)cc1	none (no result: L major viab, Redox H2O2 prof)
CCOC(=O)C1=C(C(=O)OCC)N(CC)CCC1=O	none (no result: L major viab, Redox H2O2 prof, T cruzi repl, Lipid droplet)
O=C(C[n+]1cc(-c2ccc(F)cc2)n2c1CCC2)Nc1nc(-c2ccccc2)cs1	L major viab 81
C=CCn1c(=N)n(CC(=O)c2cccc([N+](=O)[O-])c2)c2ccccc21	none
O=C1[C@H]2[C@@H](c3ccc(Cl)cc3)N3C(=O)N(c4cccc(Br)c4)C(=O)[C@@]3(Cc3ccc(Cl)cc3)[C@H]2C(=O)N1C1CCCCC1	T cruzi repl 65.1 (no result: L major viab, Redox H2O2 prof)
COCCNC(=O)/C=C/c1c(Cl)cccc1Cl	none
O=c1c2ccccc2[nH]c(=S)n1CCCN1CCN(c2ccccc2)CC1	T cruzi repl 57.8 (no result: L major viab, Redox H2O2 prof, Lipid droplet)
CCOC(=O)Cc1csc(NC(=O)CSc2nnc(-c3ccc(OC)cc3)n2C)n1	T cruzi repl 69.5 (no result: Lipid droplet)
CCCCNCC#CCOc1cc(C)ccc1C(C)C	L major viab 95
OCCNCCOc1ccccc1-c1ccccc1	none
CCSC1=NC(C)(C)C=C(/C=C/c2ccc(Cl)cc2Cl)N1	L major viab 100.1
Cc1cc(C(=O)COC(=O)Cc2n[nH]c(=O)c3ccccc23)c(C)n1-c1cccc(C(F)(F)F)c1	none
CSc1ccc(/C=C/c2ccc3cccc(O)c3n2)cc1	L major viab 89
